Test results taken from ChEMBL document CHEMBL4033786, “Discovery of Novel 1-Cyclopentenyl-3-phenylureas as Selective, Brain Penetrant, and Orally Bioavailable CXCR2 Antagonists” (J Med Chem, 2018).
pIC50: −log10 of the molar value. Values after ≈ are worked out from the molar mass of the structure shown. Active and inactive are the calls of the source. The rule behind the calls is not given here.

Legend:
[1] = Ratio of passive permeability in presence of dual P-gp/BCRP inhibitor GF120918 to absence of GF120918 in MDCK2-MDR1 cells transduced with BacMam2-BCRP at 3 uM after 90 mins by Transwell assay; assay type: ADME, cell-based, Canis lupus familiaris; conditions: dog, mdck2-mdr1, 1.5 h
Procedure, shortened: (§1)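 MDCKII-MDR1 cells transduced with BacMam2-BCRP and grown in Transwells. Compound at 3 μM, in duplicate, was incubated 90 min A→B (and B→A) with and without GF120918 (5 μM, dual P-gp/BCRP inhibitor). Passive permeability (Pexact, nm/s) was calculated by an equation from earlier work. The permeability ratio is A→B permeability with GF120918 over A→B permeability without it.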

[2] = Passive permeability in MDCK2-MDR1 cells transduced with BacMam2-BCRP at 3 uM after 90 mins by Transwell assay; assay type: ADME, cell-based, Canis lupus familiaris, MDCK-MDR1; conditions: dog; read-out: permeability; procedure, shortened: as §1
[3] = Solubility of compound in fasted state simulated intestinal fluid measured after 4 hrs; assay type: physicochemical
Procedure, shortened: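 Solubility in FaSSIF, read after 4 h incubation.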

[4] = target: T1, C-X-C chemokine receptor type 2 (Homo sapiens, UniProt P25025); assay: Antagonist activity at TEV protease cleavage site linked GAL4-VP16-fused recombinant human CXCR2 expressed in cells assessed as inhibition of […] human CXCL1-stimulated beta-arrestin recruitment by CCF4-AM-fluorescence based FRET assay; assay type: cell-based; conditions: read-out: pIC50 (converted)
T1 sequence (P25025 whole entry): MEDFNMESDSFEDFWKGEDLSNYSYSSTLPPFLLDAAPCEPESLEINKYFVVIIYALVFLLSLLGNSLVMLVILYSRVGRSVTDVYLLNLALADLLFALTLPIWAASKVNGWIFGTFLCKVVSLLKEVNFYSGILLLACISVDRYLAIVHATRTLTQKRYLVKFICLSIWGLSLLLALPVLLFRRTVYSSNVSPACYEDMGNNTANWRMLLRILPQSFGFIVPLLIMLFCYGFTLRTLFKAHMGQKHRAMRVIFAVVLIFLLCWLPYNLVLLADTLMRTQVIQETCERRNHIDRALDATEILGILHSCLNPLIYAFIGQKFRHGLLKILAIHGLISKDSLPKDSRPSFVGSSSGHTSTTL
Procedure, shortened: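 Stable cell line expressing recombinant human CXCR2 linked to a TEV site and Gal4-VP16. Cells were starved 24 h at 37 °C, 5% CO2, then resuspended at ~200,000 cells/mL. They were given compound in DMSO (concentration-response), stimulated with 80 nM hCXCL1 and incubated overnight at 37 °C. CCF4-AM substrate was then added for 2 h at RT in the dark.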

[5] = Fraction unbound in Han-Wistar SOA rat model brain at 2 mg/kg administered via oral gavage by UPLC/MS/MS analysis; assay type: ADME, organism-based
[6] = target: T1, C-X-C chemokine receptor type 2; assay: Antagonist activity at CXCR2 in human whole blood assessed as inhibition of GROalpha-stimulated CD11b upregulation preincubated for 15 mins followed by GROalpha stimulation measured after 15 mins by FITC-staining based FACS analysis
[7] = Fraction unbound in Han-Wistar SOA rat model blood at 2 mg/kg administered via oral gavage by UPLC/MS/MS analysis; assay type: ADME, organism-based
[8] = tested on: Brain; assay: Dose normalized AUC (0 to 7 hrs) in Han-Wistar SOA rat model brain at 2 mg/kg administered via oral gavage by UPLC/MS/MS analysis; assay type: ADME, organism-based; conditions: in vivo
Procedure, shortened: (§2)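 Male Han-Wistar rats were given 2 mg/kg by oral gavage as a suspension in DMSO:1% methylcellulose (1:99). Blood (cardiac puncture, EDTA-K2, under isoflurane) and brains were collected at 0.25–7 h. Brain was homogenised in 3-fold PBS, samples were protein-precipitated and quantified by UPLC/MS/MS.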

[9] = Ratio of brain dose normalized AUC (0 to 7 hrs) to […] dose normalized AUC (0 to 7 hrs), Kp of the compound in Han-Wistar SOA rat model at 2 mg/kg administered via oral gavage by UPLC/MS/MS analysis; assay type: ADME, organism-based
Procedure, shortened: (§3)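 Male Han-Wistar rats given a single 2 mg/kg oral gavage as a suspension in DMSO:1% methylcellulose (1:99). Blood was taken by cardiac puncture under isoflurane at 0.25–7 h, diluted 1:3 with water, and brains were homogenized in 3-fold PBS. Samples were extracted by acetonitrile protein precipitation and quantified by UPLC/MS/MS. Kp = brain DNAUC0-7h/blood DNAUC0-7h; Kp,uu = Kp×Fu,br/Fu,bl.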

[10] = tested on: Blood; assay: Dose normalized AUC (0 to 7 hrs) in Han-Wistar SOA rat model blood at 2 mg/kg administered via oral gavage by UPLC/MS/MS analysis; assay type: ADME, organism-based; conditions: in vivo; procedure, shortened: as §2
[11] = Unbound brain-to-blood concentration ratio in Han-Wistar SOA rat model at 2 mg/kg administered via oral gavage by UPLC/MS/MS analysis; assay type: ADME, organism-based; conditions: read-out: K(p,uu,brain); procedure, shortened: as §3
[12] = target: C-X-C chemokine receptor type 2 (Mus musculus, UniProt P35343); assay: Antagonist activity at CXCR2 in C57 mouse whole blood assessed as inhibition of GROalpha-stimulated CD11b upregulation preincubated for 2 hr followed by GROalpha stimulation measured after 10 mins by FITC-staining based FACS analysis
C-X-C chemokine receptor type 2 (Mus musculus, UniProt P35343), sequence (P35343 whole entry): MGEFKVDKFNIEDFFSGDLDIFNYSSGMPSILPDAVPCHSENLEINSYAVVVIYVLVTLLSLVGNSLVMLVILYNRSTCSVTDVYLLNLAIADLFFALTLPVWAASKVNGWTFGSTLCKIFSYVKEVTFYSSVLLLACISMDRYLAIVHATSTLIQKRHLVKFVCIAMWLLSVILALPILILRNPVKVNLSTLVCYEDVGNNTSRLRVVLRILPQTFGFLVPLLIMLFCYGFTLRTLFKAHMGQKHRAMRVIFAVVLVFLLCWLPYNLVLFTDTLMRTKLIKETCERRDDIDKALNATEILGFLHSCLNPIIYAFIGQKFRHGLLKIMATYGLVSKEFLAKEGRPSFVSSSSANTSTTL

[13] = target: C-X-C chemokine receptor type 2 (Mus musculus) (UniProt P35343); assay: Antagonist activity at CXCR2 in C57 mouse whole blood assessed as inhibition of GROalpha-stimulated CD11b upregulation at 10 uM preincubated for 2 hr followed by GROalpha stimulation measured after 10 mins by FITC-staining based FACS analysis
C-X-C chemokine receptor type 2 (Mus musculus), sequence (P35343 whole entry): as above

[14] = Efflux ratio of passive permeability in MDCK2-MDR1 cells transduced with BacMam2-BCRP at 3 uM after 90 mins by Transwell assay; assay type: ADME, cell-based, Canis lupus familiaris, MDCK-MDR1; conditions: dog
Procedure, shortened: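 MDCKII-MDR1 cells transduced with BacMam2-BCRP in Transwells. Compound at 3 μM was measured in duplicate, A→B and B→A, after 90 min, with and without 5 μM GF120918. ER = B→A/A→B permeability without inhibitor. System qualified with amprenavir and dantrolene ERs.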

| Structure (SMILES) | Ratio [1] | Papp at 1.5 h, 3 µM [2] | solubility at 4 h [3] | IC50 [4] | fraction unbound [5] | pIC50 [6] | fraction unbound [7] | AUC/dose [8] | Kp [9] | AUC/dose [10] | Kp uu [11] | pIC50 [12] | inhibition [13] | efflux ratio at 1.5 h, 3 µM [14] |
| --- | --- | --- | --- | --- | --- | --- | --- | --- | --- | --- | --- | --- | --- | --- |
| CC[C@@H](Nc1c(Nc2cccc(C(=O)N(C)C)c2O)c(=O)c1=O)c1ccc(C)o1 [NAVARIXIN ANHYDROUS] | – | – | – | – | – | – | – | – | – | – | – | 8.09 | Active | – |
| CC1=CCC[C@H]1NC(=O)Nc1ccc(Cl)c(S(=O)(=O)C2(F)CCOCC2)c1O | – | 32.3 ×10⁻⁶ cm/s | 3.3 µg/mL (≈ 7.62 µM) | 0.2 nM | – | 7.20 | – | – | – | – | – | – | – | 6.2 |
| CC1=CCC[C@H]1NC(=O)Nc1ccc(Cl)c(S(=O)(=O)C(F)(F)CN(C)C)c1O | – | 26.6 ×10⁻⁶ cm/s | 128 µg/mL (≈ 293 µM) | 2 nM | – | 6.20 | – | – | – | – | – | – | – | 12.6 |
| CC1=CCC[C@H]1NC(=O)Nc1ccc(Cl)c(S(=O)(=O)C(C)(C)C2CCOCC2)c1O | – | 30.3 ×10⁻⁶ cm/s | 1.4 µg/mL (≈ 3.06 µM) | 0.501 nM | – | 6.40 | – | – | – | – | – | – | – | 3.9 |

The remaining lines, values ahead:

| Ratio [1] | Papp at 1.5 h, 3 µM [2] | solubility at 4 h [3] | IC50 [4] | fraction unbound [5] | pIC50 [6] | fraction unbound [7] | AUC/dose [8] | Kp [9] | AUC/dose [10] | Kp uu [11] | pIC50 [12] | inhibition [13] | efflux ratio at 1.5 h, 3 µM [14] | Structure (SMILES) |
| --- | --- | --- | --- | --- | --- | --- | --- | --- | --- | --- | --- | --- | --- | --- |
| 4.5 | 12.7 ×10⁻⁶ cm/s | 24.6 µg/mL (≈ 55.5 µM) | 1.26 nM | – | – | – | – | – | – | – | – | – | – | CC1=CCC[C@H]1NC(=O)Nc1ccc(Cl)c(S(=O)(=O)C(C)(C)[C@@H]2CCOC2)c1O |
| 2.4 | 25.2 ×10⁻⁶ cm/s | 20.5 µg/mL (≈ 49.4 µM) | – | 0.106 | 6.80 | 0.036 | 60.5 ng·h/g/mg/kg | 0.08 | 788 ng·h/mL/mg/kg | 0.23 | – | – | – | CC1=CCC[C@H]1NC(=O)Nc1ccc(Cl)c(S(=O)(=O)[C@]2(C)CCOC2)c1O |
| 3.4 | 20.3 ×10⁻⁶ cm/s | 387 µg/mL (≈ 905 µM) | – | 0.137 | 6.90 | 0.05 | 161 ng·h/g/mg/kg | 0.06 | 2580 ng·h/mL/mg/kg | – | – | – | – | CC1=CCC[C@H]1NC(=O)Nc1ccc(Cl)c(S(=O)(=O)[C@H]2C[C@H](N(C)C)C2)c1O |
| – | 31.8 ×10⁻⁶ cm/s | 33.2 µg/mL (≈ 80 µM) | 1.26 nM | – | 6.90 | – | – | – | – | – | – | – | 3.8 | CC1=CCC[C@H]1NC(=O)Nc1ccc(Cl)c(S(=O)(=O)C2(C)CCOC2)c1O (stereo not given in full) |
